In the array DNA melting data of Ke et al. (doi:10.1101/2024.01.08.574731):

How the values were obtained:
[1] = melting temperature; fluorescence melt of hairpins on a sequencing array, two-state fit, raised by 9.35 °C to match UV melts; conditions: sodium 0.088 M
Procedure, shortened: (§1)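 Hairpins were imaged by Cy3 fluorescence on a sequenced MiSeq flow cell with annealed Cy3 and quencher oligos, in 50 mM Na-HEPES pH 8.0, 25 mM NaCl, in 2.5 °C steps up to 60 °C. Bootstrapped two-state fits of normalised signals gave melting temperature and folding enthalpy. Four replicates were combined by inverse variance, and fitted temperatures were raised by 9.35 °C to match UV melts.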

[2] = folding enthalpy; higher = less favourable; fluorescence melt of hairpins on a sequencing array, two-state fit; conditions: sodium 0.088 M
Procedure, shortened: as §1

Row | Sequence | Tm [1] [°C] | folding enthalpy [2] [kcal/mol]
1 | GCCCATCGAAAGATGGC (((.(((....)))))) | 56.1 | -14
2 | GTAGGCGGAAACGTCTAC ((((.((....)).)))) | 53.1 | -39.1
3 | GGATAGCGAAAGCTTTCC (((.(((....))).))) | 49.3 | -29.7
4 | GATCATCGCTATGATC ((((((....)))))) | 47.2 | -38.8
5 | GACCAGCGAAAGCTCGTC (((.(((....))).))) | 42.4 | -18.6
6 | GCTCAAGGAAACTTGAGC (((((((....))))))) | 64.4 | -46.3
7 | GATCCACTACTGGATC ((((((....)))))) | 49.7 | -35.5
8 | GGAACGGGAAACCATTCC ((((.((....)).)))) | 35.9 | -30.2
9 | GCCAGGGGAAACCCCAGC ((..(((....)))..)) | 38.3 | -21.5
10 | GGCGTCGAAAGACCGCC ((((((....))).))) | 60.5 | -34.5
11 | GATCCTCGGCAGGATC ((((((....)))))) | 49.7 | -29.4
12 | GTTGAAGGAAACTCCAAC ((((.((....)).)))) | 29.5 | -17.5
13 | GCGACCGGAAACGGCCGC (((.(((....))).))) | 65.1 | -25.9
14 | GGGGCAACGAAAGTTCCC (((..(((....)))))) | 47.4 | -25.5
15 | GCGAAGCGAAAGCCGCGC (((..((....))..))) | 61.6 | -16.8
16 | GAAAACACGAAAGTGTTC (((..(((....)))))) | 35.9 | -11.9
17 | GGACCCCGAAAGGGCTCC (((.(((....))).))) | 48.6 | -16.3
18 | GATCTTATCTAAGATC ((((((....)))))) | 45.2 | -41.9
19 | GATCCAGAATTGGATC ((((((....)))))) | 57.2 | -34.7
20 | GTGAGATCGAAAGATCAC (((..(((....)))))) | 45.6 | -17.6
21 | GAGATTGGAAACAGTCTC ((((.((....)).)))) | 40.8 | -27.4
22 | GTTCTGGGAAACCAGAGC (.(((((....))))).) | 46.3 | -24.2
23 | GATCGCCGTCGCGATC ((((((....)))))) | 66.6 | -36.5

Row | Sequence | Tm [1] [°C] | folding enthalpy [2] [kcal/mol]
24 | GCACCGGGAAACTGGTGC (((((.(....).))))) | 61.2 | -41
25 | GCCAGGCGAAAGCAGGGC (((..((....))..))) | 64 | -32.1
26 | GATCTTGGTAAAGATC ((((((....)))))) | 53.5 | -41.3
27 | GATCCAGGTCTGGATC ((((((....)))))) | 55 | -37.4
28 | GCAGGGACGAAAGTCTGC (((..(((....)))))) | 47.9 | -23
29 | GCTCAGCGAAAGCCGGGC ((.(.((....)).).)) | 45.4 | -17.1
30 | GCGGCGACCGC ((((...)))) | 55.8 | -16
31 | GTTTATGGAAACATAGAC ((.((((....)))).)) | 32.2 | -23.7
32 | GGTGCCGAAAGGCCACC ((((((....))).))) | 60.4 | -18.2
33 | GGGTGGGGAAACCCATCC ((.((((....)))).)) | 54.2 | -34.7
34 | GGCCTCGAAAGAGTGCC ((((((....))).))) | 58.2 | -37.7
35 | GGAGACGGAAACGTCCCC ((.((((....)))).)) | 49.2 | -20.1
36 | GAAAACGAAAGTTGATTC ((((((....)))..))) | 33.6 | -17.8
37 | GGTGTCGAAAGACCACC ((((((....))).))) | 49.7 | -27.6
38 | GTATTGCGAAAGCAGTAC (((.(((....))).))) | 51.6 | -26.8
39 | GCTATTGCGAAAGCAAGC (((..(((....)))))) | 42.2 | -10.2
40 | GCGTAAGGACGC ((((....)))) | 49.3 | -19.7
41 | GCGGTCTTCCGC ((((....)))) | 59.1 | -23.6
42 | GTGTCGCCGAAAGGCCAC (((..(((....)))))) | 44.4 | -15
43 | GAGGGGGGAAACCCCTTC ((.((((....)))).)) | 53.5 | -12.5
44 | GCCGACGCGAAAGCGGGC (((..(((....)))))) | 65.9 | -18.1
45 | GGGAAGCCGAAAGGCCCC (((..(((....)))))) | 50.6 | -16.3
46 | GTGAGCGAAAGCTGGCAC ((((((....)))..))) | 43 | -9

Row | Sequence | Tm [1] [°C] | folding enthalpy [2] [kcal/mol]
47 | GATCCAGTCCTGGATC ((((((....)))))) | 56.5 | -44.6
48 | GACGCTGGAAACAGCGCC (.(((((....))))).) | 53 | -12.4
49 | GTCGCAGGAAACTGCAAC ((.((((....)))).)) | 41.1 | -16.7
50 | GTAATTGGAAACGATTAC (((((.(....).))))) | 38.1 | -32.4
51 | CGTACGCGGAAACGCACG (((..(((....)))))) | 40.7 | -13.5
52 | GCGAAGGGAAACCTTCAC (.(((((....))))).) | 38.6 | -18.1
53 | GGCCTCGAAAGAGCGCC ((((((....))).))) | 56.7 | -21.8
54 | GTGCATGGAAACATGCGC (.(((((....))))).) | 56.9 | -21.5
55 | GATCTTACTCAAGATC ((((((....)))))) | 42.3 | -33.5
56 | GTAGACGAAAGTCGGTAC ((((((....)))..))) | 34.6 | -11.8
57 | GATCTGTAGCAGATC ((((((...)))))) | 47.3 | -37.4
58 | CGGGTCCGGAAACGGCCG (((..(((....)))))) | 47.5 | -14.3
59 | GTGCTAGGAAACTAGTGC (..((((....))))..) | 39.1 | -30.2
60 | GCGTAAGGAAACTTACGC (((((((....))))))) | 63.4 | -44.5
61 | GTGCAGGGAAACTTGCAC (((((.(....).))))) | 52.5 | -40.7
62 | GCGGCCGACCGC ((((....)))) | 57.6 | -26.7
63 | GAGGTGGGAAACTGCCTC ((((..(....)..)))) | 42.7 | -31.5
64 | GCCGTCGGAAACGGTGGC (((..((....))..))) | 51.3 | -22
65 | GCGTCGAGACGC ((((....)))) | 61 | -25.2
66 | GTAGCTGGAAACAACTAC ((((.((....)).)))) | 35.9 | -27.2
67 | GCTACGCGAAAGCCTTGC ((.(.((....)).).)) | 29.6 | -9.85
68 | CTCACGAAAGTGAG (((((....))))) | 61 | -22.2
69 | GGTCGTGGAAACACGATC (.(((((....))))).) | 54 | -38
